Experimental data published in ChEMBL document CHEMBL1158625, “Design of 1-piperazinyl-4-arylphthalazines as potent Smoothened antagonists” (Bioorg Med Chem Lett, 2010).
The source made the active and inactive calls. The rule behind the calls is not given here.

Legend:
CYP2D6 = CYP2D6 (Homo sapiens, UniProt P10635); experiment: Inhibition of human CYP2D6 at 3 uM by HPLC-MS; type: ADME
[1] = Metabolic stability in human liver microsome assessed as compound turnover after 30 mins; type: ADME; conditions: liver microsomes, read-out: Stability
Method in brief: (§1)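 Pooled human or rat liver microsomes (0.25 mg/mL), 37 °C, phosphate buffer pH 7.4, test compound 1 µM; NADPH 1 mM final; quenched at 0 or 30 min with organic solvent; unchanged parent by reversed-phase LC-MS/MS; percent turnover from peak area at 30 versus 0 min.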

CYP3A4 = CYP3A4 (Homo sapiens, UniProt P08684); experiment: Inhibition of human CYP3A4 at 3 uM by HPLC-MS; type: ADME
Sequence of CYP3A4 (P08684 whole entry): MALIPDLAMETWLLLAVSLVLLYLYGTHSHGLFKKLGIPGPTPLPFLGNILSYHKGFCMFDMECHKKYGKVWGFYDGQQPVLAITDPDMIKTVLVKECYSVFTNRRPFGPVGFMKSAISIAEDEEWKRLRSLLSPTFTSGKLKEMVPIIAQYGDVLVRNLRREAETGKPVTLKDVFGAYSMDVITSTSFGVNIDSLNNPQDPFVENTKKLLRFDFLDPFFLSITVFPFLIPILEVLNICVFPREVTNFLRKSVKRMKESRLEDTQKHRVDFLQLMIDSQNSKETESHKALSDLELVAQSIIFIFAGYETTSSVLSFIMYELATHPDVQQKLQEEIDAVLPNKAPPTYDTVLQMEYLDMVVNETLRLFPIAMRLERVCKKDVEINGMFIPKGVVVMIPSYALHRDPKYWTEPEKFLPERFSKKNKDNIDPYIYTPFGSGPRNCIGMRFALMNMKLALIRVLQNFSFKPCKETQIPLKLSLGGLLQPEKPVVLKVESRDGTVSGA

[2] = Metabolic stability in rat liver microsome assessed as compound turnover after 30 mins; type: ADME; conditions: liver microsomes, read-out: Stability; method in brief: as §1
Medulloblastoma cell = experiment: Antitumor activity against mouse Ptch+/- p53-/- medulloblastoma cells xenografted Harlan nu/nu mouse at 10 mg/kg, po qd administered after 8 days tumor implantation measured after 15 days; type: functional, organism-based; parameters: dose 10 mg/kg
Method in brief: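 Tumors from p53-/- Ptch+/- crossbred mice transplanted into immunocompromised mice; after 8 days animals randomized to compound 10 mg/kg QD oral or vehicle; tumor volume followed, reduction assessed day 15 versus treatment onset day 8; ten mice per group; Dunnett's method.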

[3] = Oral bioavailability in cynomolgus monkey at 2 mg/kg; type: ADME, organism-based, Macaca fascicularis; conditions: in vivo
[4] = Oral bioavailability in mouse at 2 mg/kg; type: ADME, organism-based; conditions: in vivo
[5] = Clearance in cynomolgus monkey at 0.5 mg/kg, iv; type: ADME, organism-based, Macaca fascicularis; parameters: dose 0.5 mg/kg, route intravenous; conditions: in vivo
[6] = Half life in dog at 0.5 mg/kg, iv; type: ADME, organism-based, Canis lupus familiaris; parameters: dose 0.5 mg/kg, route intravenous; conditions: in vivo
[7] = Volume of distribution at steady state in cynomolgus monkey at 0.5 mg/kg, iv; type: ADME, organism-based, Macaca fascicularis; parameters: dose 0.5 mg/kg, route intravenous; conditions: in vivo, read-out: Vdss
[8] = Volume of distribution at steady state in mouse at 1 mg/kg, iv; type: ADME, organism-based; parameters: dose 1 mg/kg, route intravenous; conditions: in vivo, read-out: Vdss
[9] = Half life in cynomolgus monkey at 0.5 mg/kg, iv; type: ADME, organism-based, Macaca fascicularis; parameters: dose 0.5 mg/kg, route intravenous; conditions: in vivo
[10] = Volume of distribution at steady state in dog at 0.5 mg/kg, iv; type: ADME, organism-based, Canis lupus familiaris; parameters: dose 0.5 mg/kg, route intravenous; conditions: in vivo, read-out: Vdss
[11] = Half life in mouse at 1 mg/kg, iv; type: ADME, organism-based; parameters: dose 1 mg/kg, route intravenous; conditions: in vivo
[12] = Oral bioavailability in dog at 2 mg/kg; type: ADME, organism-based, Canis lupus familiaris; conditions: in vivo
[13] = Half life in rat at 0.5 mg/kg, iv; type: ADME, organism-based; parameters: dose 0.5 mg/kg, route intravenous; conditions: in vivo
[14] = Clearance in mouse at 1 mg/kg, iv; type: ADME, organism-based; parameters: dose 1 mg/kg, route intravenous; conditions: in vivo
[15] = Clearance in rat at 0.5 mg/kg, iv; type: ADME, organism-based; parameters: dose 0.5 mg/kg, route intravenous; conditions: in vivo
Mus musculus = species on record: Mus musculus; experiment: Reduction in Gli1 mRNA expression in mouse skin after 6 hrs of treatment by RT-PCR; type: functional, organism-based
Method in brief: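 Mouse hind flanks depilated with wax; five days later single oral dose 2, 20 or 100 mg/kg; skin harvested after 6 h; Gli1 RNA by quantitative real-time PCR normalized to RGS (Pitx2) RNA; four mice per group, two samples each; Dunnett's method; plasma levels also measured.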

[16] = Volume of distribution at steady state in rat at 0.5 mg/kg, iv; type: ADME, organism-based; parameters: dose 0.5 mg/kg, route intravenous; conditions: in vivo, read-out: Vdss
[17] = Clearance in dog at 0.5 mg/kg, iv; type: ADME, organism-based, Canis lupus familiaris; parameters: dose 0.5 mg/kg, route intravenous; conditions: in vivo
[18] = Oral bioavailability in rat at 2 mg/kg; type: ADME, organism-based; conditions: in vivo
Protein smoothened = Protein smoothened (Mus musculus, UniProt P56726); experiment: Inhibition of mouse SMO expressed in NIH-3T3 cells; type: cell-based, NIH3T3
Sequence of Protein smoothened (P56726 whole entry): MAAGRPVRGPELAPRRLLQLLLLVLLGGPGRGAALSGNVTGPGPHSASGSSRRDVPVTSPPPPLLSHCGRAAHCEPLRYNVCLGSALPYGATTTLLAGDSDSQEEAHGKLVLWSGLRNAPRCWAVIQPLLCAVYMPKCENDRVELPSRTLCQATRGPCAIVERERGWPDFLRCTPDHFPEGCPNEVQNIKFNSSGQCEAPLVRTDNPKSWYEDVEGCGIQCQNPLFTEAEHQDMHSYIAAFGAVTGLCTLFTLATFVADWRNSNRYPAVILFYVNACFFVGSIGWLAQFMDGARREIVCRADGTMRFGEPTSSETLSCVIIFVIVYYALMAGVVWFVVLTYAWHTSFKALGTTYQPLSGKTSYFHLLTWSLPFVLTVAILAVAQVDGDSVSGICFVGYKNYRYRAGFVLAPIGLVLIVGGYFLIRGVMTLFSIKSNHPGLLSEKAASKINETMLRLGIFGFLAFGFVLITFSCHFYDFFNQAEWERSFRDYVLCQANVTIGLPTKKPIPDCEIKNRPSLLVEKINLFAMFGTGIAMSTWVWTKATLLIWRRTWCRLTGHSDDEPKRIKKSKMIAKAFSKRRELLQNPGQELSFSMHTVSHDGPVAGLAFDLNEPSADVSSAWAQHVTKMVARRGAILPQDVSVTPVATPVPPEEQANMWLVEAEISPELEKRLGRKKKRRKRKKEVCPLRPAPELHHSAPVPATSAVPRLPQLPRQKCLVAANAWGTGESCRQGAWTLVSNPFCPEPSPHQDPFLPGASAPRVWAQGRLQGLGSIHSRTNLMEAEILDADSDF

Sequence of CYP2D6 (P10635 whole entry): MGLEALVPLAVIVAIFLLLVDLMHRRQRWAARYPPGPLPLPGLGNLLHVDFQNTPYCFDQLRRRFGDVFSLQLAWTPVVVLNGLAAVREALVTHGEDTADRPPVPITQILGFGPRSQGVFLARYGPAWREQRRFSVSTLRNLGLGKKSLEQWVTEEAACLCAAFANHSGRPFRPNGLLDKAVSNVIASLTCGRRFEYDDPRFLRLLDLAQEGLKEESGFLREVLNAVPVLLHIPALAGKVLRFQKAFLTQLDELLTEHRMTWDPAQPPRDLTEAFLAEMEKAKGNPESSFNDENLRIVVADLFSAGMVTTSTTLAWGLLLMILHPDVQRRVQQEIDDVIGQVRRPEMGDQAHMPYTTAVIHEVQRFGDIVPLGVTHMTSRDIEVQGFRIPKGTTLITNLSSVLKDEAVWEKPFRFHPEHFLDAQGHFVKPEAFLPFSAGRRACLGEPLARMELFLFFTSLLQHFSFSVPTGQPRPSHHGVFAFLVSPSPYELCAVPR

| inhibition at 3 µM (CYP2D6) [%] | metabolised at 0.5 h [1] [%] | inhibition at 3 µM (CYP3A4) [%] | metabolised at 0.5 h [2] [%] | SMILES | further results |
| --- | --- | --- | --- | --- | --- |
| < 10 | 17 | < 10 | 21 | C[C@@H]1CN(c2nnc(-c3ccccc3)c3ccccc23)CCN1C(=O)c1ccccc1 |  |
| < 10 | < 10 | 12 | < 10 | C[C@@H]1CN(C(=O)c2ccccc2)CCN1c1nnc(-c2ccc(C#N)cc2)c2ccccc12 |  |
| 15 | < 10 | < 10 | < 10 | C[C@H]1CN(c2nnc(N3CC=CC=N3)c3ccccc23)CCN1C(=O)c1ccccc1 |  |
| 15 | 13 | < 10 | 11 | C[C@@H]1CN(C(=O)c2ccccc2)CCN1c1nnc(-c2ccc(C(F)(F)F)cc2)c2ccccc12 | Activity (Medulloblastoma cell): Active; bioavailability [3]: 31%; bioavailability [4]: 65%; clearance [5]: 8.83 mL/min/kg; half-life [6]: 10 h; Vd [7]: 2.52 L/kg; Vd [8]: 1.4 L/kg; half-life [9]: 4.3 h; Vd [10]: 2.96 L/kg; half-life [11]: 3.4 h; bioavailability [12]: 60%; half-life [13]: 9.5 h; clearance [14]: 5 mL/min/kg; clearance [15]: 6.83 mL/min/kg; Activity (Mus musculus): Dose-dependent effect; Vd [16]: 5.07 L/kg; clearance [17]: 3.33 mL/min/kg; bioavailability [18]: 39% |
|  | < 10 |  | 23 | C[C@H]1CN(C(=O)c2ccccc2)CCN1c1nnc(-c2ccccc2)c2ccccc12 |  |
| 26 | 59 | 90 | 82 | C[C@@H]1CN(C(=O)c2ccccc2)CCN1c1nnc(-c2ccc(N(C)C)cc2)c2ccccc12 |  |
| 10 | 38 | 13 | 43 | Cc1ccc(-c2nnc(N3CCN(C(=O)c4ccccc4)[C@@H](C)C3)c3ccccc23)cc1 |  |
| 52 | 10 | 58 | 25 | C[C@H]1CN(c2nnc(-c3ccncc3)c3ccccc23)CCN1C(=O)c1ccccc1 |  |
|  | 31 | < 10 | 10 | O=C(c1ccccc1)N1CCN(c2nnc(-c3ccc(Cl)c(Cl)c3)c3ccccc23)CC1 |  |
|  |  |  |  | O=C(c1cccs1)N1CCN(c2nnc(-c3ccccc3)c3ccccc23)CC1 | IC50 (Protein smoothened): 22 nM |
| 18 | 10 | < 10 | 10 | N#Cc1cccc(-c2nnc(N3CCN(C(=O)c4ccccc4)CC3)c3ccccc23)c1 |  |
| 48 | 43 | < 10 | 32 | O=C(c1ccco1)N1CCN(c2nnc(-c3ccccc3)c3ccccc23)CC1 |  |
| 27 | 10 | < 10 | 23 | C[C@H]1CN(c2nnc(-c3ncco3)c3ccccc23)CCN1C(=O)c1ccccc1 |  |
| 24 | 20 | 16 | 10 | O=C(c1ccccc1)N1CCN(c2nnc(-c3ccc(Cl)cc3)c3ccccc23)CC1 |  |
| 18 | 10 | 20 | 15 | C[C@H]1CN(c2nnc(-c3ccc(F)cc3)c3ccccc23)CCN1C(=O)c1ccccc1 |  |
| 60 | 38 | < 10 | 12 | C[C@@H]1CN(C(=O)c2ccccc2)CCN1c1nnc(-c2ccc(Cl)cc2)c2ccccc12 |  |
| < 10 | 10 | 12 | 12 | C[C@H]1CN(c2nnc(-c3cccnc3)c3ccccc23)CCN1C(=O)c1ccccc1 |  |
| < 10 | 34 | 31 | 21 | C[C@@H]1CN(C(=O)c2ccccc2)CCN1c1nnc(-c2ccc(C3CC3)cc2)c2ccccc12 |  |

| inhibition at 3 µM (CYP2D6) [%] | metabolised at 0.5 h [1] [%] | inhibition at 3 µM (CYP3A4) [%] | metabolised at 0.5 h [2] [%] | SMILES | further results |
| --- | --- | --- | --- | --- | --- |
| 10 | 89 | 25 | 94 | C[C@@H]1CN(C(=O)c2ccccc2)CCN1c1nnc(-c2ccc(C(C)(C)C)cc2)c2ccccc12 |  |
| < 10 | < 10 | < 10 | < 10 | C[C@H]1CN(c2nnc(-c3ccccn3)c3ccccc23)CCN1C(=O)c1ccccc1 |  |
| 47 | 44 | < 10 | 39 | C[C@@H]1CN(C(=O)c2ccccc2)CCN1c1nnc(-c2ccccc2)c2ccccc12 |  |
| < 10 | < 10 | 49 | < 10 | C[C@H]1CN(c2nnc(-c3ccc(C(F)(F)F)cc3)c3ccccc23)CCN1C(=O)c1ccccc1 |  |
| 29 | 17 | < 10 | 10 | O=C(c1ccccc1)N1CCN(c2nnc(-c3ccc(F)cc3)c3ccccc23)CC1 |  |
| 43 | < 10 | 40 | < 10 | C[C@H]1CN(c2nnc(-c3ccc(Cl)cc3)c3ccccc23)CCN1C(=O)c1ccccc1 |  |
| < 10 | 14 | 15 | 13 | C[C@@H]1CN(C(=O)c2ccccc2)CCN1c1nnc(-c2ccc(CO)cc2)c2ccccc12 |  |
| < 10 | 62 | < 10 | 15 | O=C(c1ccccc1)N1CCN(c2nnc(-c3ccccc3Cl)c3ccccc23)CC1 |  |
| 20 | 41 | 14 | 73 | CC(C)c1ccc(-c2nnc(N3CCN(C(=O)c4ccccc4)C[C@H]3C)c3ccccc23)cc1 |  |
| < 10 | 56 | < 10 | 55 | Cc1ccc(-c2nnc(N3CCN(C(=O)c4ccccc4)C[C@H]3C)c3ccccc23)cc1 |  |
| 11 | 19 | < 10 | 12 | O=C(c1ccccc1)N1CCN(c2nnc(-c3ccccc3)c3ccccc23)CC1 |  |
| 89 | 48 | < 10 | 25 | O=C(c1nccs1)N1CCN(c2nnc(-c3ccccc3)c3ccccc23)CC1 |  |
| 19 | 27 | < 10 | 22 | COc1ccc(-c2nnc(N3CCN(C(=O)c4ccccc4)CC3)c3ccccc23)cc1 |  |
| < 10 | 45 | < 10 | 72 | Cc1ccc(-c2nnc(N3CCN(C(=O)c4ccccc4)CC3)c3ccccc23)cc1 |  |
| 19 | 43 | < 10 | 33 | COc1cccc(-c2nnc(N3CCN(C(=O)c4ccccc4)CC3)c3ccccc23)c1 |  |
| 11 | < 10 | < 10 | 21 | C[C@H]1CN(c2nnc(-c3ccccc3)c3ccccc23)CCN1C(=O)c1ccccc1 |  |
| 29 | 10 |  | 10 | CC(=O)N1CCN(c2nnc(-c3ccccc3)c3ccccc23)CC1 |  |
| 24 | 90 | < 10 | 40 | Cc1ccccc1-c1nnc(N2CCN(C(=O)c3ccccc3)CC2)c2ccccc12 |  |
